Bioassay records from PubChem BioAssay.
Only some compounds are listed: those with a hit (about 1.8% of all), similar ones and a draw of the others.
GRK2 inh: inhibitors of human GRK2 displacing RNA aptamer; bead flow cytometry, FAM-aptamer displacement from GRK2; inhibition of aptamer binding, % at 10 µM; 330,000 tested, 0.59% active;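 active means inhibition of aptamer binding above 40%, roughly 3 SD of noise, on plates passing a quality check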;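 further: median bead fluorescence of bound FAM aptamer so fluorescent compounds give negative values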
Target sequence (P25098 whole entry, looked up): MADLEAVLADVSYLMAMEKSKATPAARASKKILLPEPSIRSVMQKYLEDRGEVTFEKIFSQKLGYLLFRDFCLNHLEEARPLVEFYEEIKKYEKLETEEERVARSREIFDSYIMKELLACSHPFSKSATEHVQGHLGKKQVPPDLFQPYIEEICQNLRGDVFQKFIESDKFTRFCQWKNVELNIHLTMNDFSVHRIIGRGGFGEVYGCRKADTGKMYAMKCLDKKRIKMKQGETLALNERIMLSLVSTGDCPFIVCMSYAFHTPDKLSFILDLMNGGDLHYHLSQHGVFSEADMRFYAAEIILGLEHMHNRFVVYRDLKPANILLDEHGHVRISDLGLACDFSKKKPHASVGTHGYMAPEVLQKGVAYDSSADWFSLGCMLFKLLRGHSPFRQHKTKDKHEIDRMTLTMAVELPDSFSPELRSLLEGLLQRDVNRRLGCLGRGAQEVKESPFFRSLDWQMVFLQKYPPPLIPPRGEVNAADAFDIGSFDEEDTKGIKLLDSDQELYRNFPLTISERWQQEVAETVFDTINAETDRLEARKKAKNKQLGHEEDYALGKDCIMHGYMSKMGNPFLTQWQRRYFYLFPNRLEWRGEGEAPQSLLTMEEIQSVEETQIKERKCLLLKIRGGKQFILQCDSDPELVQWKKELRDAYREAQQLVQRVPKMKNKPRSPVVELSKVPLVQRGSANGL
CAL PDZ FP-1: inhibitors of human CAL PDZ peptide binding. purified CAL PDZ, TMR-peptide fluorescence polarization, 1 h. AID 602252. 300,000 tested, 0.92% active. inhibition, % at 24.9 µM;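 active means mean inhibition of at least 30% with at least half of replicates also reaching 30%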
Tn6 DDE FP: DD(E)-Tn6 binding inhibition, primary FP screen; P02675; inhibition, % at 8.3 µM; Fibrin DD(E) TRITC-Tn6 fluorescence polarization displacement; 370,000 tested, 0.21% active;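 active means inhibition above a per-campaign cutoff: mean of compounds within control limits plus 3 SD, cut at about 15% in these data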
ARNT-TACC3 inh: ARNT/TACC3 interaction disruption. Q9Y6A5. AlphaScreen His-ARNT PAS-B/GST-TACC3 binding, luminescence; TACC3 fragment carries E629A point mutation. inhibition, % at 9.99 µM. 390,000 tested, 0.66% active;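 active means mean inhibition of replicates at least 50% and at least half of replicates each reaching 50%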
CAL PDZ FP-2: human CAL PDZ-peptide interaction inhibition; Q9HD26; purified CAL PDZ, TMR-peptide fluorescence polarization, 1 h; inhibition, % at 20 µM; 330,000 tested, 0.02% active; AID 504414;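 active means highest replicate inhibition of at least 40%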
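Material – purified CerCALP PDZ construct · Detection – FP readout, S and P plane fluorescence · Measure – percent inhibition from loss of millipolarization · Controls – unlabelled peptide for full inhibition, DMSO wells as neutral · Probe or stimulus – TMR-labelled reporter peptide T*-PRC34 bound in PDZ groove · Times – 1 h at RT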
DDE Tn7 FP inh: inhibitors of Tn7 peptide binding to human fibrin DD(E); FP displacement of FITC-Tn7 peptide from fibrin DD(E); 0% = median of compound wells per plate; 370,000 tested, 0.13% active; P02675; AID 720508; inhibition, % at 8.3 µM;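 active means inhibition above the mean of compounds falling within the control limits plus 3 SD of them, cut at about 14% in these data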
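assay system = human clot-derived fibrin DD(E) complex | quantity = Fibrin-DD(E) at 2 µM final | timing = 10 min preincubation, 3 h with tracer, room temperature | signal = fluorescence polarization | measure = percent inhibition | benchmarks = high control wells with 10 µM unlabelled Aha-Tn7 peptide (full inhibition) | replicates = singlicate testing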
Numbers stand for hits; - = inactive; . = no result given; + = active, no number.

SMILES	GRK2 inh	CAL PDZ FP-1	Tn6 DDE FP	ARNT-TACC3 inh	CAL PDZ FP-2	DDE Tn7 FP inh
CN1CCc2c(sc3c2C(=O)NC(c2ccccc2)N3)C1 (stereo not given)	-	-	-	-	-	-
O=C(N/N=C/c1ccccn1)c1sc2ccccc2c1Cl	.	-	-	55	-	-
CN(C(=O)c1ccnn1C)C1CCCN(Cc2ccccc2F)C1 (stereo not given)	-	45	-	-	-	-
O=C(C[C@H]1C[C@H]2c3cc(NC(=O)NC4CCCCC4)ccc3O[C@H]2[C@@H](CO)O1)NCc1ccncc1	.	.	.	-	.	.
COc1cccc(NC(=O)c2ccc3nsnc3c2)c1	-	49.0	-	.	-	-
C[C@@H]1CN([C@@H](C)CO)C(=O)Cc2cc(NC(=O)C3CCCCC3)ccc2O[C@@H]1CN(C)Cc1ccc(C(=O)O)cc1	.	.	.	-	.	.
O=C(N/N=C/c1ccc(O)cc1O)/C(=C/c1ccccc1)CCO	-	-	-	70	-	-
CC(=O)Nc1ccc(S(=O)(=O)Nc2nc3ccccc3nc2Nc2ccc(C(=O)O)c(O)c2)cc1	-	-	-	40	-	-
CCC(=O)Oc1cccc(C(=O)Nc2cccc(NC(=O)c3ccco3)c2)c1	-	44.4	-	.	-	-
Cc1ccc(S(=O)(=O)NCC2CCC(C(=O)NCCCN3CCC(C)CC3)CC2)cc1 (stereo not given)	.	.	-	.	.	-
CC1CC(C)C(=NNC(N)=O)C(C(O)CC2CCC(=O)NC2=O)C1 (stereo not given)	.	51	-	-	-	-
CCCCCCC(=O)Nc1ccc(Br)cn1	-	63	-	-	-	-
O=C(Cc1ccc(S(=O)(=O)N2CCCCC2)s1)Nc1ccc(F)cc1F	-	-	-	-	-	-
CCCCn1c(N)c(N(CCOC)C(=O)c2cnc(C)cn2)c(=O)[nH]c1=O	-	37.7	-	-	-	-
Oc1cc(-c2cccnc2)cc2cccnc12	-	-	-	65	-	-
C[C@H](NS(=O)(=O)c1ccc(Cl)cc1)C(=O)OCC(=O)Nc1cc(S(=O)(=O)N2CCOCC2)ccc1Cl	.	-	-	.	-	-
Cc1cc(C)c(S(=O)(=O)Nc2ccc(OCC(=O)O)cc2)c(C)c1	-	43	-	.	-	-
COc1cc(-c2cc(C(=O)Nc3nc4ccccc4s3)c3ccccc3n2)cc(OC)c1OC	-	87	-	-	-	-
O=C(CCc1ccccc1)NC(c1cccs1)c1cc(Cl)c2cccnc2c1O (stereo not given)	.	-	-	-	-	-
CCC(=O)Oc1ccc(NC(=O)c2ccco2)cc1	-	-	-	-	-	-
c1ccc2c(NC3=NCCCCS3)cccc2c1	-	34	-	-	.	-
c1ccc(NC2=NCCCCS2)cc1	-	-	-	-	-	-
COc1ccc(NC(=O)COC(=O)COc2cccc(Br)c2)cc1OC	-	36	-	-	-	-
O=C(NCc1ccncc1)C(=O)N/N=C/c1ccccn1	-	56	-	-	-	-
CN(C(=O)c1ccccc1F)C(c1ccccc1)c1ccccc1	-	41.7	-	-	-	-
SMILES	GRK2 inh	CAL PDZ FP-1	Tn6 DDE FP	ARNT-TACC3 inh	CAL PDZ FP-2	DDE Tn7 FP inh
COCCN(C(=O)C1CCC1)c1c(N)n(CC(C)C)c(=O)[nH]c1=O	-	-	-	-	-	-
O=C(N/N=C/c1ccccn1)c1ccco1	-	-	-	45	-	-
CCCCNc1nc(=S)[nH]c2cc(OC)c(OC)cc12	-	-	-	59.7	-	-
Cc1nc2ccccc2c(=O)n1/N=C/c1cc(Br)ccc1O	-	-	-	59	-	-
COc1cccc(CC2(CO)CCN(Cc3cnc(N4CCOCC4)s3)CC2)c1	-	.	-	-	-	-
CO[C@@H]1CN(C)C(=O)c2cc(NC(=O)Cc3ccccc3)ccc2OC[C@@H](C)N(CC2CC2)C[C@@H]1C	.	.	.	-	.	.
CCN(CC)c1ccc(CNc2nc3ccccc3n2CCN2CCCCC2)cc1	-	42.6	-	-	-	-
CN(C)CCOC(=O)c1sc2ccccc2c1Cl	-	84	-	-	-	-
COc1ccccc1NC(=O)COC(=O)c1cc2c(s1)CCC2	.	-	-	-	-	-
O=C(Nc1ccc(Br)c(Cl)c1)c1ccco1	-	46.3	-	-	.	-
COc1ccc(-c2nc3ccccc3o2)cc1OC	-	-	-	-	44	-
Cc1ccc(S(=O)(=O)NCC(=O)OCC(=O)NC(=O)NC2CCCC2)cc1	-	72.5	-	-	-	-
Cc1cc(C)nc(SCC(=O)NCc2ccco2)n1	-	-	-	-	-	-
C[C@@H]1CCCCO[C@@H](CN(C)C(=O)C2CCCCC2)[C@H](C)CN([C@H](C)CO)C(=O)c2cc(NC(=O)Nc3ccc4c(c3)OCO4)ccc2O1	.	.	.	-	.	.
CCOC(=O)NC(Nc1sc2c(c1C(=O)OC)CCN(C)C2)(C(F)(F)F)C(F)(F)F	-	-	-	.	-	-
O=C(N/N=C/c1cc(Cl)cc([N+](=O)[O-])c1O)c1cccc(S(=O)(=O)N2CCOCC2)c1	.	-	-	70.6	-	-
O=C(O)CCCCCNS(=O)(=O)c1cccc2c1C(=O)c1ccccc1C2=O	-	-	-	58	-	-
O=C(NN=Cc1cc(Cl)ccc1[N+](=O)[O-])c1cccc2ccccc12	.	-	-	-	-	-
COc1ccccc1NC(=O)Cn1nc(-c2ccncc2)nc1SCC(=O)NC1CCCC1	-	36	-	-	-	-
Cc1cc(C)c(S(=O)(=O)NCc2nc3nc(C)cc(C)n3n2)c(C)c1	-	.	-	-	-	-
CCOP(=O)(CC(C(C)=O)C(O)c1ccccc1)OCC (stereo not given)	.	-	-	-	-	13.8
CCCN(C)C[C@H]1Oc2cc(-c3ccncc3)ccc2S(=O)(=O)N([C@H](C)CO)C[C@H]1C	.	.	.	-	.	.
C[C@@H]1CCCCO[C@H](CN(C)C(=O)NC2CCCCC2)[C@@H](C)CN([C@@H](C)CO)C(=O)c2cc(NC(=O)CCC(F)(F)F)ccc2O1	.	.	.	-	.	.
Cc1cc(OC(C)C(=O)NCCCN2CCOCC2)c2c(C)c(C)c(=O)oc2c1 (stereo not given)	-	-	-	-	-	-
CSC(=S)NN=C(C)c1cccc(C)n1	.	-	-	59	-	-
